Converted amounts (≈) assume the structure as drawn.

One assay relates to Bacillus spizizenii. Briefly: Antibacterial activity against Bacillus subtilis ATCC 6633 after 24 hrs by serial two fold dilution method. The note with it: ATCC 6633, 24 h. It is filed as functional. The method, boiled down: (§1)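 Broth microdilution MIC. Bacteria grown overnight in LB broth at 37 °C, harvested by centrifugation and washed twice in sterile distilled water. Compound DMSO stocks were diluted in Standard method broth to give serial 2-fold dilutions from 100 to […] μg/mL. About 10^5 cfu/mL of test bacteria were added per well, and plates were incubated 24 h at 37 °C.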

The test system of another assay is Proteus hauseri. Kind of assay: Antibacterial activity against Proteus hauseri NBRC 3851 after 24 hrs by serial two fold dilution method. The format is functional. The note with it: NBRC 3851, 24 h. In a few lines: as §1
The nature of assay [1]: Antibacterial activity against Salmonella enterica ATCC 14028 after 24 hrs by serial two fold dilution method. It is filed as functional. The note with it: ATCC 14028, 24 h. In a few lines:
as §1

A further assay relates to Escherichia coli. Briefly: Antibacterial activity against Escherichia coli ATCC 25922 after 24 hrs by serial two fold dilution method. The note with it: ATCC 25922, 24 h. The format is functional. The method, boiled down:
as §1

Another assay deals with Staphylococcus aureus. Briefly: Antibacterial activity against Staphylococcus aureus ATCC 6538p after 24 hrs by serial two fold dilution method. The format is functional. The method, boiled down:
as §1

Another assay has as its system Kocuria rhizophila. Kind of assay: Antibacterial activity against Kocuria rhizophila NBRC 12708 after 24 hrs by serial two fold dilution method. The format is functional. The note with it: NBRC 12708, 24 h. The method, boiled down:
as §1

Assay [2] is described as follows: Growth inhibition of human K562 cells. It is filed as functional, cell-based.
Assay [3] can be described thus: Growth inhibition of human SKHEP1 cells. The format is functional, cell-based. The note with it: SK-HEP1.
Assay [4] is described as follows: Growth inhibition of human MDA-MB-231 cells. The format is functional, cell-based.
Assay [5] can be described thus: Antifungal activity against Trichophyton mentagrophytes. The format is functional.
For another assay, the system named is Candida albicans. Briefly: Antifungal activity against Candida albicans. The format is functional.
Assay [6] in a line: Growth inhibition of human A549 cells. It is filed as functional, cell-based.
Assay [7] can be described thus: Growth inhibition of human SNU638 cells. The note with it: SNU-638. The format is functional, cell-based.
The nature of assay [8]: Antifungal activity against Trichophyton rubrum. The format is functional.
Assay [9] can be described thus: Growth inhibition of human HCT116 cells. The format is functional, cell-based. The note with it: HCT-116.
The subject of a further assay is Aspergillus fumigatus. Kind of assay: Antifungal activity against Aspergillus fumigatus. It is filed as functional.

Consider `CC1(C)S[C@@H]2[C@H](NC(=O)[C@H](N)c3ccccc3)C(=O)N2[C@H]1C(=O)O` [AMPICILLIN], for which the MIC (as a rule, the lowest concentration found to suppress growth) with Bacillus spizizenii came out at 1.56 µg/mL (≈ 4.46 µM); against Proteus hauseri, 1.56 µg/mL (≈ 4.46 µM); in assay [1], 3.12 µg/mL (≈ 8.93 µM); against Escherichia coli, 6.25 µg/mL (≈ 17.9 µM); against Staphylococcus aureus, 3.12 µg/mL (≈ 8.93 µM); against Kocuria rhizophila, 0.79 µg/mL (≈ 2.26 µM).

Consider `C=C[C@]1(C)CCC2=C(C1)C(=O)C[C@H]1C(CO)=CC(=O)[C@@H](O)[C@]21C`, for which the IC50 in [2], in [3], in [4], in assay [6], in [7] and in [9] was above 100 µg/mL each time. Also, the MIC (in the assay with Bacillus spizizenii; with Proteus hauseri; in assay [5]; in [1]; with Escherichia coli; against Candida albicans) was above 100 µg/mL in each case. Besides, the MIC (in the assay with Staphylococcus aureus; in assay [8]; in the assay on Kocuria rhizophila; against Aspergillus fumigatus) was above 100 µg/mL throughout.

For `C=C[C@]1(C)CCC2=C(C1)[C@H](O)C[C@H]1C(CO)=CC(=O)[C@@H](O)[C@]21C`, the IC50 in assay [2], in assay [3], in assay [4], in [6], in assay [7] and in [9] was above 100 µg/mL throughout. For the same molecule, the MIC is 1.56 µg/mL (≈ 4.9 µM) in the assay with Bacillus spizizenii; 0.78 µg/mL (≈ 2.45 µM) in the assay on Proteus hauseri; above 100 µg/mL in assay [5]; 3.12 µg/mL (≈ 9.8 µM) in assay [1]; above 100 µg/mL in the assay with Escherichia coli; above 100 µg/mL against Candida albicans. Moreover, the MIC against Staphylococcus aureus is 0.78 µg/mL (≈ 2.45 µM); in [8], above 100 µg/mL; with Kocuria rhizophila, 0.39 µg/mL (≈ 1.22 µM); against Aspergillus fumigatus, above 100 µg/mL.

Values taken from ChEMBL document CHEMBL3861972, “Actinomadurol, an Antibacterial Norditerpenoid from a Rare Actinomycete, Actinomadura sp. KC 191” (J Nat Prod, 2016).
